Data: ChEMBL document CHEMBL4665858, “New BODIPYs for photodynamic therapy (PDT): Synthesis and activity on human cancer cell lines” (Bioorg Med Chem, 2020)
Calls of active or inactive are those of the source. No cut-off for these calls is given here.

Legend:
SK-OV-3 [1] = assay: Antimigratory activity against human SK-OV-3 cells assessed as open scratch wound at 2.5 nM incubated for 24 hrs by scratch wound healing based microscopic analysis; format: functional, cell-based
SK-OV-3 [2] = assay: Antimigratory activity against human SK-OV-3 cells assessed as open scratch wound at 0.75 nM incubated for 24 hrs by scratch wound healing based microscopic analysis; format: functional, cell-based
MCF7 [3] = assay: Induction of apoptosis in human MCF7 cells assessed as increase in apoptotic incubated for 24 hrs by PI staining based flow cytometric analysis; format: functional, cell-based
SK-OV-3 [4] = assay: Induction of apoptosis in human SK-OV-3 cells assessed as increase in apoptotic incubated for 24 hrs by PI staining based flow cytometric analysis; format: functional, cell-based
HCT-116 [5] = assay: Induction of apoptosis in human HCT116 cells assessed as increase in apoptotic incubated for 24 hrs by PI staining based flow cytometric analysis; format: functional, cell-based
MCF7 [6] = assay: Induction of cell cycle arrest in human MCF7 cells assessed as cell cycle distribution at antiproliferative IC50 incubated for 24 hrs by PI staining based flow cytometric analysis; format: functional
SK-OV-3 [7] = assay: Induction of cell cycle arrest in human SK-OV-3 cells assessed as cell cycle distribution at antiproliferative IC50 incubated for 24 hrs by PI staining based flow cytometric analysis; format: functional
HCT-116 [8] = assay: Induction of cell cycle arrest in human HCT116 cells assessed as cell cycle distribution at antiproliferative IC50 incubated for 24 hrs by PI staining based flow cytometric analysis; format: functional
MCF7 [9] = assay: Induction of cell cycle arrest in human MCF7 cells assessed as accumulation at G1 phase at antiproliferative IC50 preincubated for 24 hrs followed by irradiated with green LED for 2 hrs then incubated in dark for 24 hrs in drug free medium by PI staining based flow cytometric analysis; format: functional
Summary of the method: (§1)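 DNA content measured by PI flow cytometry (575 nm) in linear mode to give cell-cycle phase distribution. Untreated controls; 3 independent experiments.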

SK-OV-3 [10] = assay: Induction of cell cycle arrest in human SK-OV-3 cells assessed as accumulation at G1 phase at antiproliferative IC50 preincubated for 24 hrs followed by irradiated with green LED for 2 hrs then incubated in dark for 24 hrs in drug free medium by PI staining based flow cytometric analysis; format: functional; summary of the method: as §1
HCT-116 [11] = assay: Induction of cell cycle arrest in human HCT116 cells assessed as accumulation at G1 phase at antiproliferative IC50 preincubated for 24 hrs followed by irradiated with green LED for 2 hrs then incubated in dark for 24 hrs in drug free medium by PI staining based flow cytometric analysis; format: functional; summary of the method: as §1
SK-OV-3 [12] = assay: (§2) Antimigratory activity against human SK-OV-3 cells assessed as open scratch wound at 0.75 nM preincubated for 24 hrs followed by irradiated with green LED for 2 hrs then incubated in dark for 24 hrs in drug free medium by scratch wound healing based microscopic analysis (reference value: 8.68 +/- 0.58%); format: functional
MCF7 [13] = assay: Induction of ROS generation in human MCF7 cells at antiproliferative IC50 preincubated for 24 hrs followed by irradiated with green LED for 2 hrs then incubated in dark for 24 hrs in drug free medium by DCFH-DA dye based flow cytometry relative to control; format: functional, cell-based
SK-OV-3 [14] = assay: Antimigratory activity against human SK-OV-3 cells assessed as open scratch wound at 0.75 nM preincubated for 24 hrs followed by irradiated with green LED for 2 hrs measured immediately in drug free medium by scratch wound healing based microscopic analysis (Rvb 38.27 +/- 3.02%); format: functional
HCT-116 [15] = assay: Induction of ROS generation in human HCT116 cells at antiproliferative IC50 preincubated for 24 hrs followed by irradiated with green LED for 2 hrs then incubated in dark for 24 hrs in drug free medium by DCFH-DA dye based flow cytometry relative to control; format: functional, cell-based
[16] = Drug uptake in human MCF7 cells assessed as intracellular accumulation at 10 uM incubated for 24 hrs spectrophotometric analysis; format: ADME, cell-based; conditions: mcf7, 24 h
Summary of the method: (§3)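 Cells (3 × 10^6 per 75 cm² flask) grown 48 h, then exposed 24 h to BODIPY at 10 µM. Cells trypsinized and lysed in 0.1 M NaOH/1% SDS (5 × 10^6 cells/mL). Absorbance read at λmax; intracellular amount taken from a calibration curve prepared in SDS-lysed cells. 3–5 independent experiments.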

[17] = Drug uptake in human HCT116 cells assessed as intracellular accumulation at 10 uM incubated for 24 hrs spectrophotometric analysis; format: ADME, cell-based; conditions: hct-116, 24 h; summary of the method: as §3
[18] = Drug uptake in human SK-OV-3 cells assessed as intracellular accumulation at 10 uM incubated for 24 hrs spectrophotometric analysis; format: ADME, cell-based; conditions: sk-ov-3, 24 h; summary of the method: as §3
MCF7 [19] = assay: Induction of apoptosis in human MCF7 cells assessed as increase in apoptotic cells at antiproliferative IC50 preincubated for 24 hrs followed by irradiated with green LED for 2 hrs then incubated in dark for 24 hrs in drug free medium by PI staining based flow cytometric analysis; format: functional, cell-based
Summary of the method: (§4)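 PI-stained cells analyzed by flow cytometry (575 nm); apoptotic fraction taken from the sub-G1 peak in log-mode histograms. Untreated controls; 3–5 independent experiments.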

SK-OV-3 [20] = assay: Induction of apoptosis in human SK-OV-3 cells assessed as increase in apoptotic cells at antiproliferative IC50 preincubated for 24 hrs followed by irradiated with green LED for 2 hrs then incubated in dark for 24 hrs in drug free medium by PI staining based flow cytometric analysis; format: functional, cell-based; summary of the method: as §4
MCF7 [21] = assay: Induction of apoptosis in human MCF7 cells assessed as increase in necrotic cells at antiproliferative IC50 preincubated for 24 hrs followed by irradiated with green LED for 2 hrs then incubated in dark for 24 hrs in drug free medium by PI staining based flow cytometric analysis; format: functional, cell-based; summary of the method: as §4
SK-OV-3 [22] = assay: Induction of apoptosis in human SK-OV-3 cells assessed as increase in necrotic cells at antiproliferative IC50 preincubated for 24 hrs followed by irradiated with green LED for 2 hrs then incubated in dark for 24 hrs in drug free medium by PI staining based flow cytometric analysis; format: functional, cell-based; summary of the method: as §4
SK-OV-3 [23] = assay: Induction of cell cycle arrest in human SK-OV-3 cells assessed as cell cycle distribution at antiproliferative IC50 preincubated for 24 hrs followed by irradiated with green LED for 2 hrs then incubated in dark for 24 hrs in drug free medium by PI staining based flow cytometric analysis; format: functional; summary of the method: as §1
MCF7 [24] = assay: Induction of cell cycle arrest in human MCF7 cells assessed as cell cycle distribution at antiproliferative IC50 preincubated for 24 hrs followed by irradiated with green LED for 2 hrs then incubated in dark for 24 hrs in drug free medium by PI staining based flow cytometric analysis; format: functional; summary of the method: as §1
HCT-116 [25] = assay: Induction of cell cycle arrest in human HCT116 cells assessed as cell cycle distribution at antiproliferative IC50 preincubated for 24 hrs followed by irradiated with green LED for 2 hrs then incubated in dark for 24 hrs in drug free medium by PI staining based flow cytometric analysis; format: functional; summary of the method: as §1
MCF7 [26] = assay: Antiproliferative activity against human MCF7 cells assessed as reduction in cell viability preincubated for 24 hrs followed by irradiated with green LED for 2 hrs then incubated in dark for 24 hrs in drug free medium by MTT assay; format: functional, cell-based; conditions: MCF7, light or radiation study
Summary of the method: (§5)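 HCT116 and SKOV3 grown in DMEM, MCF7 in RPMI1640, all with 10% FBS. Cells attached 24 h, then exposed 24 h to BODIPY (0.1–200 nM) at 37 °C. Medium replaced by PBS and cells irradiated 2 h with green LED, then held 24 h in the dark in drug-free medium. MTT (2 mg/mL) added for 3 h; DMSO-dissolved formazan read by absorbance. IC50 from dose-response curves; 3–5 independent experiments.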

SK-OV-3 [27] = assay: Antiproliferative activity against human SK-OV-3 cells assessed as reduction in cell viability preincubated for 24 hrs followed by irradiated with green LED for 2 hrs then incubated in dark for 24 hrs in drug free medium by MTT assay; format: functional, cell-based; conditions: SK-OV-3, light or radiation study; summary of the method: as §5
HCT-116 [28] = assay: Antiproliferative activity against human HCT116 cells assessed as reduction in cell viability preincubated for 24 hrs followed by irradiated with green LED for 2 hrs then incubated in dark for 24 hrs in drug free medium by MTT assay; format: functional, cell-based; conditions: HCT-116, light or radiation study; summary of the method: as §5
SK-OV-3 [29] = assay: Induction of ROS generation in human SK-OV-3 cells at antiproliferative IC50 preincubated for 24 hrs followed by irradiated with green LED for 2 hrs measured at the end of irradiation in drug free medium by DCFH-DA dye based flow cytometry relative to control
SK-OV-3 [30] = assay: as §2, with “2.5” for “0.75”; format: functional
SK-OV-3 [31] = assay: Antimigratory activity against human SK-OV-3 cells assessed as open scratch wound at 2.5 nM preincubated for 24 hrs followed by irradiated with green LED for 2 hrs measured immediately in drug free medium by scratch wound healing based microscopic analysis (Rvb 38.27 +/- 3.02%); format: functional

| Drug uptake [16] | Drug uptake [17] | Drug uptake [18] | SMILES | Activity (SK-OV-3 [1]) | Activity (SK-OV-3 [2]) | Activity (MCF7 [3]) | Activity (SK-OV-3 [4]) | Activity (HCT-116 [5]) | Activity (MCF7 [6]) | Activity (SK-OV-3 [7]) | Activity (HCT-116 [8]) | Activity (MCF7 [9]) | Activity (HCT-116 [11]) | Activity (MCF7 [13]) | Activity (HCT-116 [15]) | Activity (MCF7 [19]) | Activity (SK-OV-3 [20]) | Activity (MCF7 [21]) | Activity (SK-OV-3 [22]) | Activity (SK-OV-3 [23]) | other results |
| --- | --- | --- | --- | --- | --- | --- | --- | --- | --- | --- | --- | --- | --- | --- | --- | --- | --- | --- | --- | --- | --- |
| Active | Active | Active | CC1=C(I)C(C)=[N+]2C1=C(c1ccc(OCCCCBr)cc1)c1c(C)c(I)c(C)n1[B-]2(F)F | inactive | inactive | inactive | inactive | inactive | inactive | inactive | inactive | inactive | inactive | inactive | inactive | Active | Active | Active | Active | inactive | Activity (SK-OV-3 [10]): inactive; Activity (SK-OV-3 [12]): 24.81%; Activity (SK-OV-3 [14]): 35.19%; Activity (MCF7 [24]): inactive; Activity (HCT-116 [25]): inactive; IC50 (MCF7 [26]): 6.88 nM; IC50 (SK-OV-3 [27]): 3.56 nM; IC50 (HCT-116 [28]): 2 nM; Activity (SK-OV-3 [29]): Active |
| Active | Active | Active | CC1=C(I)C(C)=[N+]2C1=C(c1ccc(OCCCCCCCCBr)cc1)c1c(C)c(I)c(C)n1[B-]2(F)F | inactive | inactive | inactive | inactive | inactive | inactive | inactive | inactive | inactive | inactive | inactive | inactive | Active | Active | Active | Active | inactive | Activity (SK-OV-3 [30]): 13.53%; Activity (SK-OV-3 [31]): 37.71%; Activity (MCF7 [24]): inactive; Activity (HCT-116 [25]): inactive; IC50 (MCF7 [26]): 23.1 nM; IC50 (SK-OV-3 [27]): 15.6 nM; IC50 (HCT-116 [28]): 11.7 nM; Activity (SK-OV-3 [29]): Active |
